Assay results collected from several papers.
Each line is one published result; the experiments were not run side by side. pEC50, pIC50: −log10 of the molar value.
Organism: Trypanosoma brucei
Observed: parasite growth

Compound	test	test system	setting	measurement	value
COc1cc(N2CCN(C(C)C)CC2)ccc1Nc1nc(Nc2ccc(F)cc2C(N)=O)c2cc[nH]c2n1	–	–	–	pEC50	6.70
Cc1ccc2nc(-c3ccc(Cl)cc3)cn2c1	–	–	48 h	pEC50	4.98
COc1cc2c(cc1Nc1nc(Nc3ccsc3C(N)=O)c3cc[nH]c3n1)N(C(=O)CN(C)C)CCC2	–	–	–	pEC50	6.20
Nc1nc(N)c2nc(CNc3cccc4ccccc34)cnc2n1	resazurin	–	10 µM, 72 h	inhibition	31%
Clc1ccc2c(c1)N(CCCN1CCN(CCCc3ccccc3)CC1)c1ccccc1S2	–	–	–	pEC50	6.11
Cc1ccc(C(=O)Nc2ccc(S(=O)(=O)O)c3cc(S(=O)(=O)O)cc(S(=O)(=O)O)c23)cc1NC(=O)c1cccc(NC(=O)Nc2cccc(C(=O)Nc3cc(C(=O)Nc4ccc(S(=O)(=O)O)c5cc(S(=O)(=O)O)cc(S(=O)(=O)O)c45)ccc3C)c2)c1	resazurin	RHODESIENSE STIB900	–	pIC50	7.46
Nc1nc(N)c2nc(CNc3ccc(C(=O)c4ccccc4)cc3)cnc2n1	resazurin	–	10 µM, 72 h	inhibition	76%
NS(=O)(=O)c1ccc(Nc2cc(-c3ccc(O)c(F)c3)n[nH]2)cc1	–	–	–	pEC50	5.20
CN(C)CCCN1c2ccccc2Sc2ccc(Cl)cc21	–	–	blood stage	pEC50	5.38
NC(=O)C1CCN(C(=O)c2ccc(NCc3cnc4nc(N)nc(N)c4n3)cc2)CC1	resazurin	–	10 µM, 72 h	inhibition	12%
Cc1ccc(C(=O)Nc2ccc(S(=O)(=O)O)c3cc(S(=O)(=O)O)cc(S(=O)(=O)O)c23)cc1NC(=O)c1cccc(NC(=O)Nc2cccc(C(=O)Nc3cc(C(=O)Nc4ccc(S(=O)(=O)O)c5cc(S(=O)(=O)O)cc(S(=O)(=O)O)c45)ccc3C)c2)c1	resazurin	RHODESIENSE	–	pIC50	7.30
OC1c2ccccc2CCc2ccccc21	–	–	–	pEC50	4.29
Cc1cc(NC(=O)Nc2ccc3c(c2)OC(F)(F)O3)cc(C(F)(F)F)n1	–	RHODESIENSE STIB900	–	pIC50	5.29
COc1ccc(Oc2ccc(CNCc3cnc4nc(N)nc(N)c4n3)cc2)cc1	resazurin	–	10 µM, 72 h	inhibition	31%
NNC(=O)CN1C(=O)CNC2(C1=O)C1CC3CC(C1)CC2C3 (centres unmarked)	–	–	pH 7.4, blood stage	pIC50	3.93
Cc1ccc2nc(-c3ccc(F)c(F)c3)c(CN3CCN(C4CCCCC4)CC3)n2c1	–	–	48 h	pEC50	< 4.70

Compound	test	test system	setting	measurement	value
COc1ccc(-c2oc3ncnc(N)c3c2-c2ccc(NC(=O)Nc3cc(C(F)(F)F)ccc3F)cc2)cc1	–	–	–	pEC50	5.80
Nc1nc(N)c2nc(C(=O)NCc3ccccc3)cnc2n1	resazurin	–	10 µM, 72 h	inhibition	19%
O=[N+]([O-])c1c(CS(=O)(=O)c2ccccc2)nc2c(-c3cccc(C(F)(F)F)c3)cc(Cl)cn12	resazurin	–	trypomastigote	pIC50	6.80 to 7.40
CS(=O)(=O)CCNCc1cc(-c2cc3c(Nc4ccc(OCc5cccc(F)c5)c(Cl)c4)ncnc3s2)cs1	–	–	–	pEC50	6.10
N=C(N)c1ccc(OCCCCCOc2ccc(C(=N)N)cc2)cc1	–	–	–	pEC50	8.91
CCCN1CCC(c2ccc(Nc3nc(Nc4cc(F)ccc4C(N)=O)c4cc[nH]c4n3)c(OC)c2)CC1	–	–	–	pEC50	5.80
COC(=O)C1CCN(C(=O)c2ccc(N(CCO)Cc3cnc4nc(N)nc(N)c4n3)cc2)CC1	resazurin	–	10 µM, 72 h	inhibition	9%
O=C(Cn1ccnc1[N+](=O)[O-])NCc1ccccc1	–	–	–	pIC50	4.02
CCS(=O)(=O)N(C)c1ccc(NC(=O)c2cccc(C(=N)N)c2)cc1OCc1ccc(C(=N)N)cc1	–	–	–	pIC50	6.30
O=C(Nc1ccc2c(c1)B(O)OC2)Nc1ccc(F)c(C(F)(F)F)c1	–	RHODESIENSE STIB900	–	pIC50	6.28
CONC(=O)CN1C(=O)CNC2(C1=O)C1CC3CC(C1)CC2C3 (centres unmarked)	–	–	pH 7.4, blood stage	pIC50	3.27
COc1cc2c(cc1Nc1nc(N3CCc4ccccc43)c3cc[nH]c3n1)N(C(=O)CN(C)C)CC2	–	–	–	pEC50	7.00
Nc1nc(N)c2nc(CNc3ccc(C(=O)N4CCC(C(=O)O)CC4)cc3)cnc2n1	resazurin	–	10 µM, 72 h	inhibition	8%
Cc1ccc2nc(-c3ccc(F)c(F)c3)c(CN3CCC(Cc4ccccc4)CC3)n2c1	–	–	48 h	EC90	18.1 µM
COc1cc(Nc2nccc(Nc3ccc4c(C)n[nH]c4c3)n2)cc(OC)c1OC	–	–	–	pEC50	6.20
CN(Cc1cnc2nc(N)nc(N)c2n1)c1ccc(C(=O)N2CCCCC2)cc1	resazurin	–	10 µM, 72 h	inhibition	48%
